Here are results for one molecule from ChEMBL document CHEMBL4411297, “Discovery, synthesis and anti-atherosclerotic activities of a novel selective sphingomyelin synthase 2 inhibitor” (Eur J Med Chem, 2019).

Data set [1] relates to Mus musculus. In words: Anti-atherosclerotic activity in apoE knockout mouse fed with western-type diet assessed as reduction in monocyte count at 40 mg/kg/day, ig for 7 weeks by flow cytometric analysis relative to control. Also on record: scale not given: the % may be the effect or the level left. The class given is functional. Put shortly: (§1)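 ApoE KO mice started at 8 weeks old on Western-type diet for 6 weeks. Then dosed by gavage daily with vehicle, 12.5 or 40 mg/kg for 7 weeks with the diet continued, 10 mice per group. Blood single-cell suspensions stained with antibodies in PBS and analysed by flow cytometry. Mean ± SD, n = 5.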
(In general: A flow cytometer gives signals particle by particle.)

Data set [2] concerns Mus musculus. The data set is described as follows: Effect on body weight in apoE knockout mouse fed with western-type diet at 12.5 to 40 mg/kg/day, ig for 7 weeks. The class given is ADME, organism-based. Conditions: in vivo, po, 1176 h. Put shortly: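 ApoE KO mice on Western-type diet, dosed by gavage daily at 12.5 or 40 mg/kg for 7 weeks. Body weight recorded weekly throughout dosing and compared with vehicle, 10 mice per group.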

Data set [3] has as its system Mus musculus. In words: Anti-atherosclerotic activity in apoE knockout mouse fed with western-type diet assessed as reduction in CD11b+/CD11c+ dendritic cells at 40 mg/kg/day, ig for 7 weeks by flow cytometric analysis relative to control. It counts as functional. Details: scale not given: the % may be the effect or the level left. Put shortly: as §1
The nature of data set [4]: MRT (0 to infinity) in C57BL/6J mouse at 50 mg/kg/day, ig by HPLC-MS/MS analysis. The class given is ADME, organism-based. The note with it: in vivo, po. The method in brief: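 Male C57BL/6J mice (6–8 weeks, ~20 g), fasted 12 h, given a single intragastric dose of 25, 50 or 100 mg/kg in 10% DMSO/30% PEG/0.9% NaCl. Retro-orbital blood at 5 min to 8 h; plasma protein-precipitated with methanol plus internal standard, assayed by LC-MS/MS; noncompartmental analysis. Mean ± SD, n = 6.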

Data set [5] can be described thus: AUC (0 to infinity) in C57BL/6J mouse at 50 mg/kg/day, ig by HPLC-MS/MS analysis. The class given is ADME, organism-based. Also on record: dose 50 mg/kg/day, time infinity, route intragastric. Conditions: in vivo, po. The method in brief: (§2)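 Male C57BL/6J mice, six to eight weeks old, about 20 g, fasted 12 h with free water. Given a single intragastric dose of 25, 50 or 100 mg/kg in 10% DMSO/30% PEG-100/0.9% NaCl. Blood taken retro-orbitally at 5 min to 8 h. Plasma protein-precipitated with methanol plus internal standard, then HPLC-MS/MS on a C18 column. Noncompartmental analysis, n = 6.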

Data set [6] concerns the target T1, Phosphatidylcholine:ceramide cholinephosphotransferase 2 (Homo sapiens) (UniProt Q8NHU3).
T1 sequence (whole entry): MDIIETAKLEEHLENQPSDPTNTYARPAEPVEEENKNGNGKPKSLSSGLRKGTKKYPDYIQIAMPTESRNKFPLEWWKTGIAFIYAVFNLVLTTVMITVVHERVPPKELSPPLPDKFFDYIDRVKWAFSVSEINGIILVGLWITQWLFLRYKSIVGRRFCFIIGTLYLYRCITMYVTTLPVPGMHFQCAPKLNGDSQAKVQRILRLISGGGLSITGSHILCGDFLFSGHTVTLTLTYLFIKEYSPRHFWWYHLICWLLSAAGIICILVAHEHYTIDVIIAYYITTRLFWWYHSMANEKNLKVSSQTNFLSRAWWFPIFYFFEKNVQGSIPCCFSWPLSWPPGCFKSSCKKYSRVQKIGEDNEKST
The data set is described as follows: Inhibition of SMS2 in human HuH7 cells assessed as down regulation of apoB secretion incubated for 17 hrs followed by further incubation for 2 hrs in presence of [35S]-methionine. The class given is cell-based. Put shortly:
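Huh7 human hepatoma cells treated with inhibitor 17 h, then pulse-labeled with [³⁵S]-methionine for 2 h with vehicle or compound; secreted [³⁵S]-apoB in medium detected and quantified.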

The test system of data set [7] is Mus musculus. In words: Effect on plasma ALT level in apoE knockout mouse fed with western-type diet at 12.5 to 40 mg/kg/day, ig for 7 weeks. It counts as ADME, organism-based. The note with it: in vivo, po, 1176 h. The method in brief:
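ApoE KO mice on Western-type diet, dosed by gavage at 12.5 or 40 mg/kg/day for 7 weeks, n = 10. Blood collected at 20 weeks of age. Plasma SM measured by a previously reported method. ALT and AST read on an automated biochemical analyzer.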

In data set [8] the test system is Mus musculus. In words: Anti-atherosclerotic activity in apoE knockout mouse fed with western-type diet assessed as reduction in macrophage content at 40 mg/kg/day, ig for 7 weeks by immunostaining assay relative to control. The class given is functional. Details: scale not given: the % may be the effect or the level left. Put shortly:
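ApoE KO mice on Western-type diet, dosed by gavage at 12.5 or 40 mg/kg/day for 7 weeks. Aortic root sections 4 µm thick immunostained with MOMA-2: primary antibody 1 h at room temperature, biotinylated secondary, HRP-streptavidin, DAB, hematoxylin counterstain. Stained area quantified and expressed relative to vehicle.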

Data set [9] relates to Mus musculus. In words: Anti-atherosclerotic activity in apoE knockout mouse fed with western-type diet assessed as reduction in lymphocyte count at 40 mg/kg/day, ig for 7 weeks by flow cytometric analysis relative to control. It counts as functional. Details: scale not given: the % may be the effect or the level left. Put shortly: as §1
Data set [10] in a line: Dose normalized AUC (0 to 8 hrs) in C57BL/6J mouse at 100 mg/kg/day, ig by HPLC-MS/MS analysis. It counts as ADME, organism-based. Conditions: in vivo, po. The method in brief: as §2
Data set [11] is described as follows: Half life in C57BL/6J mouse at 50 mg/kg/day, ig by HPLC-MS/MS analysis. The class given is ADME, organism-based. Conditions: in vivo, po. The method in brief:
as §2

Data set [12] relates to Mus musculus. In words: Anti-atherosclerotic activity in apoE knockout mouse fed with western-type diet assessed as reduction in lesions in whole aorta at 12.5 to 40 mg/kg/day, ig for 7 weeks by oil-red O staining-based assay relative to control. The class given is functional, organism-based. The method in brief: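 ApoE KO mice fed Western-type diet, then given 12.5 or 40 mg/kg/day by gavage in 30% PEG-400/10% DMSO/0.9% NaCl for 7 weeks. Aortic root: H&E-stained 4 µm sections, mean lesion area from 6 sections per animal. Whole aorta: en face Oil Red O staining, percentage of area stained. Compared with vehicle, n = 10.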

Data set [13] is described as follows: Apparent oral clearance in C57BL/6J mouse at 50 mg/kg/day, ig by HPLC-MS/MS analysis. It counts as ADME, organism-based. The note with it: in vivo. Put shortly: as §2
Data set [14] concerns the target T2, Phosphatidylcholine:ceramide cholinephosphotransferase 2 (Mus musculus) (UniProt Q9D4B1).
T2 sequence (whole entry): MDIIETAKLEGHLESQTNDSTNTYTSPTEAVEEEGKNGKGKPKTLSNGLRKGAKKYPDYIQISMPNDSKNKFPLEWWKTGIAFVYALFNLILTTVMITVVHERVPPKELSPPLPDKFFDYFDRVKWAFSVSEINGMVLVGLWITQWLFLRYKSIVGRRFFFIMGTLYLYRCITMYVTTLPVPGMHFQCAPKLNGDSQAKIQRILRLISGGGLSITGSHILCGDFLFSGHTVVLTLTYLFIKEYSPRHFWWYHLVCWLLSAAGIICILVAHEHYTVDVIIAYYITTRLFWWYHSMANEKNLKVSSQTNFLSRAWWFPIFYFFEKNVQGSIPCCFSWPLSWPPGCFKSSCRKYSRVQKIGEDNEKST
The data set is described as follows: Inhibition of SMS2 in C57BL/6J mouse bone marrow derived macrophages after 17 hrs.

Data set [15] is described as follows: Apparent oral clearance in C57BL/6J mouse at 25 mg/kg/day, ig by HPLC-MS/MS analysis. The class given is ADME, organism-based. Conditions: in vivo. Put shortly:
as §2

One may read the MRT inf as a mean duration of stay, worked out from the concentration-time curve. The AUC(0-inf) is total exposure, with the tail of the curve extrapolated. The term half-life denotes how long it takes for the measured level to halve. One may read the CL/F as clearance divided by bioavailability, as obtained after extravascular dosing. For the molecule `CCc1ccccc1COc1ccccc1C(=O)Nc1cccnc1`, the Activity is on record as 50% in data set [1]; “Non-Toxic” in data set [2]; 57% in data set [3]; “Non-Toxic” in data set [7]; 55% in data set [8]; 24% in data set [9]. Also, the Activity result in data set [12] was “Dose-dependent effect”. In data set [4], the MRT inf came to 2.28 h. This molecule also returned an AUC(0-inf) in [5] of 6790 ng·h/mL. Besides, the inhibition entry in data set [6] and in data set [14] was “Dose-dependent effect” in each case. Further, the AUC/dose in [10] came out at 0.13 µg·h/mL. In addition, the half-life in data set [11] is 1.83 h. In addition, the CL/F in data set [13] was 180 mL/min; in data set [15] it was 188 mL/min.
